ChEMBL document CHEMBL3120154, “2-[N-Alkyl(R-phenyl)-aminomethyl]-3-phenyl-7-trifluoromethylquinoxalines as anticancer agents inhibitors of folate enzymes” (Eur J Med Chem, 2014)

What was measured:
Format in all cases: functional
HCT-116 [1] = assay: Cytotoxicity against human HCT116 cells at 10^-7 M after 48 hrs by SRB assay; settings: HCT-116, 48 h, read-out: GI
NCI-H226 = assay: Cytotoxicity against human NCI-H226 cells at 10^-7 M after 48 hrs by SRB assay; settings: NCI-H226, 48 h, read-out: GI
RPMI-8226 = assay: Cytotoxicity against human RPMI8226 cells at 10^-7 M after 48 hrs by SRB assay; settings: RPMI-8226, 48 h, read-out: GI
SK-OV-3 = assay: Cytotoxicity against human SKOV3 cells at 10^-7 M after 48 hrs by SRB assay; settings: SK-OV-3, 48 h, read-out: GI
HCT-15 = assay: Cytotoxicity against human HCT15 cells at 10^-7 M after 48 hrs by SRB assay; settings: HCT-15, 48 h, read-out: GI
DU-145 = assay: Cytotoxicity against human DU145 cells at 10^-7 M after 48 hrs by SRB assay; settings: DU-145, 48 h, read-out: GI
NCI-H322M = assay: Cytotoxicity against human NCI-H322M cells at 10^-7 M after 48 hrs by SRB assay; settings: read-out: GI
K562 [2] = assay: Cytotoxicity against human K562 cells at 10^-8 M after 48 hrs by SRB assay; settings: K562, 48 h, read-out: GI
K562 [3] = assay: Cytotoxicity against human K562 cells at 10^-5 M after 48 hrs by SRB assay; settings: K562, 48 h, read-out: GI
HCT-116 [4] = assay: Cytotoxicity against human HCT116 cells at 10^-8 M after 48 hrs by SRB assay; settings: HCT-116, 48 h, read-out: GI
SF-268 [5] = assay: Cytotoxicity against human SF268 cells at 10^-8 M after 48 hrs by SRB assay; settings: SF-268, 48 h, read-out: GI
SK-MEL-28 = assay: Cytotoxicity against human SK-MEL-28 cells at 10^-8 M after 48 hrs by SRB assay; settings: SK-MEL-28, 48 h, read-out: GI
[6] = Cytotoxicity against human Hs578T cells at 10^-7 M after 48 hrs by SRB assay; settings: Hs-578T, read-out: GI
SF-268 [7] = assay: Cytotoxicity against human SF268 cells at 10^-7 M after 48 hrs by SRB assay; settings: SF-268, 48 h, read-out: GI
HT-29 [8] = assay: Cytotoxicity against human HT-29 cells at 10^-8 M after 48 hrs by SRB assay; settings: HT-29, 48 h, read-out: GI
HT-29 [9] = assay: Cytotoxicity against human HT-29 cells at 10^-7 M after 48 hrs by SRB assay; settings: HT-29, 48 h, read-out: GI
RXF 393 [10] = assay: Cytotoxicity against human RXF393 cells at 10^-7 M after 48 hrs by SRB assay; settings: RXF 393, 48 h, read-out: GI
IGROV-1 = assay: Cytotoxicity against human IGROV1 cells at 10^-7 M after 48 hrs by SRB assay; settings: IGROV-1, 48 h, read-out: GI
A549 = assay: Cytotoxicity against human A549 cells after 48 hrs by SRB assay; settings: A549, 48 h
HL-60(TB) = assay: Cytotoxicity against human HL-60(TB) cells at 10^-7 M after 48 hrs by SRB assay; settings: HL-60, 48 h, read-out: GI
Summary of the method: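 NCI 60-human-tumour-cell-line screen run over a 5-log dose range (100, 10, 1, 0.1 and 0.01 µM). Cells were exposed to drug for 48 h. Growth was estimated by sulforhodamine B protein staining. Values are percent growth inhibition at each concentration, relative to untreated control cells.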

KM12 [11] = assay: Cytotoxicity against human KM12 cells at 10^-8 M after 48 hrs by SRB assay; settings: KM12, 48 h, read-out: GI
SK-MEL-5 = assay: Cytotoxicity against human SK-MEL-5 cells at 10^-8 M after 48 hrs by SRB assay; settings: SK-MEL-5, 48 h, read-out: GI
MCF7 = assay: Cytotoxicity against human MCF7 cells at 10^-7 M after 48 hrs by SRB assay; settings: MCF7, 48 h, read-out: GI
SW-620 = assay: Cytotoxicity against human SW620 cells at 10^-7 M after 48 hrs by SRB assay; settings: SW-620, 48 h, read-out: GI
RXF 393 [12] = assay: Cytotoxicity against human RXF393 cells after 48 hrs by SRB assay; settings: RXF 393, 48 h
COLO 205 = assay: Cytotoxicity against human COLO205 cells at 10^-7 M after 48 hrs by SRB assay; settings: COLO 205, 48 h, read-out: GI
ACHN = assay: Cytotoxicity against human ACHN cells at 10^-8 M after 48 hrs by SRB assay; settings: read-out: GI
CCRF-CEM = assay: Cytotoxicity against human CCRF-CEM cells at 10^-8 M after 48 hrs by SRB assay; settings: read-out: GI
SR [13] = assay: Cytotoxicity against human SR cells at 10^-6 M after 48 hrs by SRB assay; settings: read-out: GI
TK-10 = assay: Cytotoxicity against human TK10 cells at 10^-7 M after 48 hrs by SRB assay; settings: TK-10, 48 h, read-out: GI
UACC-62 = assay: Cytotoxicity against human UACC62 cells at 10^-8 M after 48 hrs by SRB assay; settings: UACC-62, 48 h, read-out: GI
A498 = assay: Cytotoxicity against human A498 cells at 10^-7 M after 48 hrs by SRB assay; settings: A498, 48 h, read-out: GI
SR [14] = assay: Cytotoxicity against human SR cells at 10^-5 M after 48 hrs by SRB assay; settings: read-out: GI
KM12 [15] = assay: Cytotoxicity against human KM12 cells at 10^-7 M after 48 hrs by SRB assay; settings: KM12, 48 h, read-out: GI
SR [16] = assay: Cytotoxicity against human SR cells at 10^-8 M after 48 hrs by SRB assay; settings: read-out: GI
786-0 = assay: Cytotoxicity against human 786-0 cells at 10^-7 M after 48 hrs by SRB assay; settings: 786-0, 48 h, read-out: GI
K562 [17] = assay: Cytotoxicity against human K562 cells at 10^-7 M after 48 hrs by SRB assay; settings: K562, 48 h, read-out: GI

With `CCN(Cc1nc2cc(C(F)(F)F)ccc2nc1-c1ccccc1)c1ccc(OC)c(OC)c1` the inhibition of growth at 0.1 µM (HCT-116 [1]) was < 40%, the inhibition of growth at 0.1 µM (NCI-H226) was < 40% and the inhibition of growth at 0.1 µM (RPMI-8226) was < 40%. The inhibition of growth at 0.1 µM (SK-OV-3) was < 40%, the inhibition of growth at 0.1 µM (HCT-15) was < 40% and the inhibition of growth at 0.1 µM (DU-145) was < 40%. For the same molecule, the inhibition of growth at 0.1 µM (NCI-H322M) was < 40%, the inhibition of growth at 0.01 µM (K562 [2]) was < 40% and the inhibition of growth at 10 µM (K562 [3]) was 62%. The inhibition of growth at 0.01 µM (HCT-116 [4]) was < 40%, the inhibition of growth at 0.01 µM (SF-268 [5]) was < 40% and the inhibition of growth at 0.01 µM (SK-MEL-28) was < 40%. The inhibition of growth at 0.1 µM [6] was < 40%, the inhibition of growth at 0.1 µM (SF-268 [7]) was < 40% and the inhibition of growth at 0.01 µM (HT-29 [8]) was < 40%. For the same molecule, the inhibition of growth at 0.1 µM (HT-29 [9]) was < 40%, the inhibition of growth at 0.1 µM (RXF 393 [10]) was 43% and the inhibition of growth at 0.1 µM (IGROV-1) was < 40%. For the same molecule, the GI50 (A549) was 372 nM, the inhibition of growth at 0.1 µM (HL-60(TB)) was < 40% and the inhibition of growth at 0.01 µM (KM12 [11]) was < 40%. For the same molecule, the inhibition of growth at 0.01 µM (SK-MEL-5) was < 40%, the inhibition of growth at 0.1 µM (MCF7) was < 40% and the inhibition of growth at 0.1 µM (SW-620) was < 40%. The GI50 (RXF 393 [12]) was 309 nM, the inhibition of growth at 0.1 µM (COLO 205) was < 40% and the inhibition of growth at 0.01 µM (ACHN) was < 40%. For the same molecule, the inhibition of growth at 0.01 µM (CCRF-CEM) was < 40%, the inhibition of growth at 1 µM (SR [13]) was < 40% and the inhibition of growth at 0.1 µM (TK-10) was < 40%. The inhibition of growth at 0.01 µM (UACC-62) was < 40%, the inhibition of growth at 0.1 µM (A498) was < 40% and the inhibition of growth at 10 µM (SR [14]) was 56%. The inhibition of growth at 0.1 µM (KM12 [15]) was < 40%, the inhibition of growth at 0.01 µM (SR [16]) was < 40% and the inhibition of growth at 0.1 µM (786-0) was < 40%. For the same molecule, the inhibition of growth at 0.1 µM (K562 [17]) was < 40%.
